From ChEMBL document CHEMBL4725393, “Prodrug Strategies to Improve the Solubility of the HCV NS5A Inhibitor Pibrentasvir (ABT-530)” (J Med Chem, 2020)
≈ marks a conversion by molar mass, not a printed value.

Assays:
[1] = AUC in CD1 mouse assessed as pibrentasvir1 level at 3 mg/kg, po measured up to 24 hrs; format: ADME, organism-based; design: route oral, dose 3 mg/kg, time <=24; settings: in vivo
Summary of the method: (§1)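 CD-1 mice, fed ad libitum, were dosed orally at a prodrug-MW-adjusted dose equal to 3 mg/kg PIB, as a solution or suspension. Serial K2EDTA blood samples were taken from 0.25 to 24 h. Plasma was separated by centrifugation and kept frozen. PIB and prodrug levels were reported as Cmax (ng/mL) and AUC (ng·h/mL).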

[2] = AUC in cynomolgus monkey at 2 mg/kg, po measured up to 12 hrs; format: ADME, organism-based, Macaca fascicularis; design: route oral, dose 2 mg/kg, time <=12; settings: in vivo
Summary of the method: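 Female cynomolgus monkeys were fasted overnight and dosed by gastric intubation with a suspension in 0.5% HPMC at 0.5 mL/kg. The dose was MW-adjusted to 2 mg/kg PIB equivalent, and food was returned at 4 h. Plasma was collected at intervals up to 12 h and assayed for PIB and prodrug to give AUC in ng·h/mL.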

[3] = Equilibrium solubility of compound at pH 1 incubated for 24 to 48 hrs by HPLC analysis; format: physicochemical; settings: buffer, time 24-48 hrs
Summary of the method: (§2)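 For equilibrium solubility, excess solid was added to 3–4 mL of medium, in triplicate. Suspension pH was read after equilibration. Solids were removed by centrifugation at 4000 rpm at 25 °C, and the supernatant was passed through a 0.45 µm filter, discarding the first 2 mL. The filtrate was quantified by HPLC against standard curves.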

[4] = Equilibrium solubility of compound at pH 7.4 incubated for 24 to 48 hrs by HPLC analysis; format: physicochemical; settings: buffer, time 24-48 hrs; summary of the method: as §2
[5] = Stability of compound at pH 1 assessed as prodrug remaining level at 125 ug/ml incubated for 24 hrs by HPLC analysis; format: physicochemical; settings: buffer, pH 1, 24 h, at 125 µg/mL
Summary of the method: (§3)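 A DMSO stock of about 1.25 mg/mL was diluted into 0.1 N HCl (pH 1) or 50 mM phosphate buffer (pH 7.4), giving final concentrations of ~125 µg/mL prodrug and 10% DMSO. The solution was filtered and held at 37 °C in the HPLC autosampler, with injections at several times over 24 h. Percent remaining was calculated from prodrug peak area relative to t0.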

[6] = AUC in beagle dog assessed as pibrentasvir1 level at 40 mg, po measured up to 24 hrs; format: ADME, organism-based, Canis lupus familiaris; design: route oral, dose 40 mg, time <=24; settings: in vivo
Summary of the method: (§4)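 The dose equalled 40 mg PIB after adjustment for prodrug MW. Food was returned at 12 h. K2EDTA plasma was sampled at 0.25–24 h. Cmax is in ng/mL and AUC in ng·h/mL.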

[7] = Stability of compound at pH 7.4 assessed as prodrug remaining level at 125 ug/ml incubated for 24 hrs by HPLC analysis; format: physicochemical; settings: buffer, pH 7.4, 24 h, at 125 µg/mL; summary of the method: as §3
[8] = Cmax in CD1 mouse assessed as pibrentasvir1 level at 3 mg/kg, po measured up to 24 hrs; format: ADME, organism-based; design: route oral, dose 3 mg/kg, time <=24; settings: in vivo; summary of the method: as §1
[9] = Half life of compound at pH 7.4 at 125 ug/ml at 37 degC by HPLC analysis; format: physicochemical; settings: dose 125 µg/ml
[10] = Cmax in beagle dog assessed as pibrentasvir1 level at 40 mg, po measured up to 24 hrs; format: ADME, organism-based, Canis lupus familiaris; design: route oral, dose 40 mg, time <=24; settings: in vivo; summary of the method: as §4
[11] = Cmax in CD1 mouse assessed as pibrentasvir1 level at 6 mg/kg, po measured up to 24 hrs; format: ADME, organism-based; design: route oral, dose 6 mg/kg, time <=24; settings: in vivo
Summary of the method: (§5)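 CD-1 mice with free access to food and water received an oral gavage of prodrug or PIB at 10 mL/kg in 0.2% HPMC. The dose was adjusted for prodrug MW to equal 6 mg/kg PIB. K2EDTA blood was drawn at 0.25, 0.5, 1, 3, 6, 9, 12 and 24 h. Plasma was spun at 3200 x g for 5 min at ~4°C and stored below -15°C. PIB and prodrug were measured; AUC in ng·h/mL, Cmax in ng/mL.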

[12] = Solubility in FeSSIF at pH 5; format: physicochemical; summary of the method: as §2
[13] = AUC in CD1 mouse assessed as pibrentasvir1 level at 6 mg/kg, po measured up to 24 hrs; format: ADME, organism-based; design: route oral, dose 6 mg/kg, time <=24; settings: in vivo; summary of the method: as §5
[14] = AUC in beagle dog at 40 mg, po measured up to 24 hrs; format: ADME, organism-based, Canis lupus familiaris; design: route oral, dose 40 mg, time <=24; settings: in vivo; summary of the method: as §4

AUC [1] [ng·h/mL] | AUC at 12 h [2] [ng·h/mL] | solubility thermodynamic [3] [µg/mL] | solubility thermodynamic [4] [µg/mL] | Stabilty [5] [%] | AUC [6] [ng·h/mL] | Stabilty [7] [%] | Cmax [8] [ng/mL] | half-life at 125 ug/ml [9] [h] | Cmax [10] [ng/mL] | Cmax [11] [ng/mL] | solubility [12] [µg/mL] | AUC [13] [ng·h/mL] | AUC at 24 h [14] [ng·h/mL] | Compound
2660 | 160 | 37.3 (≈ 30.5 µM) | 6.4 (≈ 5.23 µM) | 100 | 429 | 100 | 141 | > 72 | 55 | – | – | – | – | COC(=O)N[C@H](C(=O)N1CCC[C@H]1c1nc2cc(F)c([C@H]3CC[C@H](c4cc5nc([C@@H]6CCCN6C(=O)[C@@H](NC(=O)OC)[C@@H](C)OC)n(COP(=O)(O)O)c5cc4F)N3c3cc(F)c(N4CCC(c5ccc(F)cc5)CC4)c(F)c3)cc2[nH]1)[C@@H](C)OC
3710 | – | 186 (≈ 135 µM) | 0.7 (≈ 0.507 µM) | 97 | 1210 | 31 | 216 | < 24 | 112 | – | – | – | – | COC(=O)N[C@H](C(=O)N1CCC[C@H]1c1nc2cc(F)c([C@H]3CC[C@H](c4cc5nc([C@@H]6CCCN6C(=O)[C@@H](NC(=O)OC)[C@@H](C)OC)n(COC(=O)[C@@H](NC(=O)COP(=O)(O)O)C(C)C)c5cc4F)N3c3cc(F)c(N4CCC(c5ccc(F)cc5)CC4)c(F)c3)cc2[nH]1)[C@@H](C)OC
– | – | 146 (≈ 112 µM) | 49 (≈ 37.4 µM) | 82 | 4510 | 76 | – | – | 462 | 336 | > 1000 | 5570 | – | COC(=O)N[C@H](C(=O)N1CCC[C@H]1c1nc2cc(F)c([C@H]3CC[C@H](c4cc5nc([C@@H]6CCCN6C(=O)[C@@H](NC(=O)OC)[C@@H](C)OC)n(COC(=O)CCCOP(=O)(O)O)c5cc4F)N3c3cc(F)c(N4CCC(c5ccc(F)cc5)CC4)c(F)c3)cc2[nH]1)[C@@H](C)OC
– | – | 99 (≈ 72.9 µM) | < 0.2 | 99 | 1150 | 89 | – | – | 115 | 622 | > 1000 | 10700 | – | COC(=O)N[C@H](C(=O)N1CCC[C@H]1c1nc2cc(F)c([C@H]3CC[C@H](c4cc5nc([C@@H]6CCCN6C(=O)[C@@H](NC(=O)OC)[C@@H](C)OC)n(COC(=O)c6ccccc6COP(=O)(O)O)c5cc4F)N3c3cc(F)c(N4CCC(c5ccc(F)cc5)CC4)c(F)c3)cc2[nH]1)[C@@H](C)OC
– | – | 271 (≈ 194 µM) | > 1000 | 95 | – | 28 | – | < 24 | – | 513 | > 1000 | 8930 | – | COC(=O)N[C@H](C(=O)N1CCC[C@H]1c1nc2cc(F)c([C@H]3CC[C@H](c4cc5c(cc4F)nc([C@@H]4CCCN4C(=O)[C@@H](NC(=O)OC)[C@@H](C)OC)n5COC(=O)[C@@H](NC(=O)OCOP(=O)(O)O)C(C)C)N3c3cc(F)c(N4CCC(c5ccc(F)cc5)CC4)c(F)c3)cc2[nH]1)[C@@H](C)OC
353 | – | 567 (≈ 425 µM) | > 1000 | – | 611 | – | 20 | – | 66 | – | – | – | – | COC(=O)N[C@H](C(=O)N1CCC[C@H]1c1nc2cc(F)c([C@H]3CC[C@H](c4cc5c(cc4F)nc([C@@H]4CCCN4C(=O)[C@@H](NC(=O)OC)[C@@H](C)OC)n5COP(=O)(O)O)N3c3cc(F)c(N4CCC(c5ccc(F)cc5)CC4)c(F)c3)cc2n1COP(=O)(O)O)[C@@H](C)OC
6070 | – | 135 (≈ 101 µM) | 123 (≈ 92.1 µM) | 100 | 355 | – | 396 | – | 40 | – | – | – | – | COC(=O)N[C@H](C(=O)N1CCC[C@H]1c1nc2cc([C@H]3CC[C@H](c4cc5nc([C@@H]6CCCN6C(=O)[C@@H](NC(=O)OC)[C@@H](C)OC)n(COP(=O)(O)O)c5cc4F)N3c3cc(F)c(N4CCC(c5ccc(F)cc5)CC4)c(F)c3)c(F)cc2n1COP(=O)(O)O)[C@@H](C)OC
– | – | > 1000 | > 1000 | 92 | 3020 | 92 | – | – | 297 | 380 | > 1000 | 6490 | – | COC(=O)N[C@H](C(=O)N1CCC[C@H]1c1nc2cc(F)c([C@H]3CC[C@H](c4cc5nc([C@@H]6CCCN6C(=O)[C@@H](NC(=O)OC)[C@@H](C)OC)n(COC(=O)N(C)c6ncccc6COP(=O)(O)O)c5cc4F)N3c3cc(F)c(N4CCC(c5ccc(F)cc5)CC4)c(F)c3)cc2[nH]1)[C@@H](C)OC
– | 240 | 572 (≈ 401 µM) | 0.5 (≈ 0.35 µM) | 87 | 3210 | 100 | – | > 72 | 249 | 1210 | 794 (≈ 556 µM) | 20600 | – | COC(=O)N[C@H](C(=O)N1CCC[C@H]1c1nc2cc(F)c([C@H]3CC[C@H](c4cc5nc([C@@H]6CCCN6C(=O)[C@@H](NC(=O)OC)[C@@H](C)OC)n(COC(=O)CC(C)(C)c6c(C)cc(C)cc6OP(=O)(O)O)c5cc4F)N3c3cc(F)c(N4CCC(c5ccc(F)cc5)CC4)c(F)c3)cc2[nH]1)[C@@H](C)OC
477 | – | > 1000 | > 1000 | – | 2580 | – | 28 | – | 275 | – | – | – | – | COC(=O)N[C@H](C(=O)N1CCC[C@H]1c1nc2cc([C@H]3CC[C@H](c4cc5c(cc4F)nc([C@@H]4CCCN4C(=O)[C@@H](NC(=O)OC)[C@@H](C)OC)n5COP(=O)(O)O)N3c3cc(F)c(N4CCC(c5ccc(F)cc5)CC4)c(F)c3)c(F)cc2n1COP(=O)(O)O)[C@@H](C)OC
– | – | 2 (≈ 1.47 µM) | < 0.2 | 15 | 2940 | 28 | – | – | 288 | 584 | > 1000 | 9560 | – | COC(=O)N[C@H](C(=O)N1CCC[C@H]1c1nc2cc(F)c([C@H]3CC[C@H](c4cc5nc([C@@H]6CCCN6C(=O)[C@@H](NC(=O)OC)[C@@H](C)OC)n(COC(=O)Cc6ccccc6OP(=O)(O)O)c5cc4F)N3c3cc(F)c(N4CCC(c5ccc(F)cc5)CC4)c(F)c3)cc2[nH]1)[C@@H](C)OC
– | 197 | 45 (≈ 33.2 µM) | 135 (≈ 99.5 µM) | 74 | 1920 | 71 | – | > 24 | 155 | 905 | > 1000 | 16100 | – | COC(=O)N[C@H](C(=O)N1CCC[C@H]1c1nc2cc(F)c([C@H]3CC[C@H](c4cc5nc([C@@H]6CCCN6C(=O)[C@@H](NC(=O)OC)[C@@H](C)OC)n(COC(=O)Cc6ccc(OP(=O)(O)O)cc6)c5cc4F)N3c3cc(F)c(N4CCC(c5ccc(F)cc5)CC4)c(F)c3)cc2[nH]1)[C@@H](C)OC
2340 | – | > 1000 | < 0.1 | 78 | 3940 | 5 | 129 | – | 379 | – | > 1000 | – | 568 | COC(=O)N[C@H](C(=O)N1CCC[C@H]1c1nc2cc(F)c([C@H]3CC[C@H](c4cc5nc([C@@H]6CCCN6C(=O)[C@@H](NC(=O)OC)[C@@H](C)OC)n(COC(=O)[C@@H](N)C(C)C)c5cc4F)N3c3cc(F)c(N4CCC(c5ccc(F)cc5)CC4)c(F)c3)cc2[nH]1)[C@@H](C)OC
